According to article PMC5746459 (Journal of medicinal chemistry, 2017):
Entries after “also recorded” stand apart in the source; their conditions may differ. Counter-ions that a name gives are not always drawn.

Assays:
Swiss Webster mice [1] = experiment: Locomotor activity in mice; format: in vivo, mouse; details: i.p., 1 h session; for effect on locomotor activity: cocaine 5–40 mg/kg, 10a 3–56 mg/kg
Swiss Webster mice [2] = experiment: Drug discrimination, mice trained to discriminate cocaine from saline; format: in vivo, mouse; details: for overall group response rate, % of control performance: mice, drug discrimination sessions, all doses tested
human DAT (hDAT) WT = human DAT (hDAT) WT (Homo sapiens, UniProt Q01959); experiment: [3H]DA uptake inhibition in COS7 cells transiently expressing DAT WT; format: cell-based
human DAT (hDAT) WT, sequence (Q01959 whole entry): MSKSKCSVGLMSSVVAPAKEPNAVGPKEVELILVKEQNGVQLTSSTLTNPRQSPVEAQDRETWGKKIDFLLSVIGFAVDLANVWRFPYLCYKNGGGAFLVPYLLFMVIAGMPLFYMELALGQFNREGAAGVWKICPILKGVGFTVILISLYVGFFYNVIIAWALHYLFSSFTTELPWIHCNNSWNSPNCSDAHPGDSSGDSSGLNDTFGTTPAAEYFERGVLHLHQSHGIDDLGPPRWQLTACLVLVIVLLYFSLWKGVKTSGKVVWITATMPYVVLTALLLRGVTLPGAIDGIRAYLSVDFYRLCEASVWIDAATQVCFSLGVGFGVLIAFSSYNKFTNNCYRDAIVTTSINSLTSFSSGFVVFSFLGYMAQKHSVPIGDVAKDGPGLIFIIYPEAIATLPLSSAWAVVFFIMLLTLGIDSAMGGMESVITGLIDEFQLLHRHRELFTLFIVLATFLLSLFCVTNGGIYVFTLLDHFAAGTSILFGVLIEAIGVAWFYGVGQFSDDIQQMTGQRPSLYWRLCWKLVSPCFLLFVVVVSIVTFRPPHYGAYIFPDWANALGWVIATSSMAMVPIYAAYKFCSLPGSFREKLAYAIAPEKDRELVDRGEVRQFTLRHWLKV

[3] = Phase I metabolic stability in mouse liver microsomes; format: in vitro ADME; details: mouse liver microsomes with and without NADPH
Procedure, shortened: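 Test compound at 10 uM final was incubated in triplicate with 0.5 mg/mL mouse liver microsomes in 100 mM potassium phosphate, pH 7.4. The NADPH regenerating system contained 1.3 mM NADPH, 3.3 mM glucose 6-phosphate, 3.3 mM MgCl2, 0.4 U/mL glucose-6-phosphate dehydrogenase and sodium citrate. Reactions were started by adding microsomes, with cofactor-free controls. Percent remaining over time was measured by LC/MS/MS; mean ± S.E.M., n=3 per time point.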

mice = details: previous studies; cited from earlier work

For `CN(C)CCN1C2CCC1CC(OC(c1ccc(F)cc1)c1ccc(F)cc1)C2` (stereo not shown) [10a, 2-(3-(bis(4-fluorophenyl)methoxy)-8-azabicyclo[3.2.1]octan-8-yl)-N,N-dimethylethanamine Oxalate], the “effect on locomotor activity” value (Swiss Webster mice [1]) was “None of the doses of 10a significantly increased activity counts more than vehicle; also recorded: failed to produce a significant increase in locomotor activity; also recorded: did not significantly increase locomotor activity”, the “substitution for cocaine discriminative stimulus” value (Swiss Webster mice [2]; mice trained with cocaine 10 mg/kg vs saline, 5 or 30 min pretreatment) was “failed to substitute for cocaine; also recorded: did not generalize to the cocaine discriminative stimulus” and the “overall group response rate, % of control performance” value (Swiss Webster mice [2]) was no less than 50%. The “DA uptake inhibition potency relative to cocaine (times higher)” value (human DAT (hDAT) WT) was greater than 4 and the “Phase I metabolic stability” value [3] was “complete stability under all conditions”.
For `CN(C)CCN1C2CCC1CC(NC(c1ccc(F)cc1)c1ccc(F)cc1)C2` (stereo not shown) [10b, N-(Bis(4-fluorophenyl)methyl)-8-(2-(dimethylamino)ethyl)-8-azabicyclo[3.2.1]octan-3-amine Oxalate], the “DA uptake inhibition potency relative to cocaine (times higher)” value (human DAT (hDAT) WT) was greater than 4.
`NCCc1ccc(O)c(O)c1` [Dopamine, reference compound] gave a Km (human DAT (hDAT) WT; read-out: DAT WT, Dopamine (kM), [3H]DA uptake, COS7 cells transiently expressing DAT WT, mean [s.e.m. interval]) of 0.999 µM.
For `CN1[C@H]2CC[C@@H]1[C@@H](c1cc(-c3ccccc3)no1)[C@H](OC(c1ccc(F)cc1)c1ccc(F)cc1)C2` [S-(+)-19a, S-(+)-2β-(3-Phenylisoxazol-5-yl)-3α-[bis(4-fluorophenyl)methoxy]tropane], the Ki (human DAT (hDAT) WT; read-out: DAT WT Ki, [3H]DA uptake inhibition, COS7 cells transiently expressing DAT WT, mean [s.e.m. interval]) was 212 nM.
In the case of `COC(=O)[C@H]1[C@@H](OC(=O)c2ccccc2)C[C@@H]2CC[C@H]1N2C` [compound 1, cocaine, reference compound], the “maximum locomotor activity, % of activity counts compared to vehicle” value (Swiss Webster mice [1]; 20 and 40 mg/kg) is reported as “≈ 300%”, the “effect on locomotor activity” value (Swiss Webster mice [1]) is reported as “dose-dependently increased locomotion” and the “overall group response rate, % of control performance” value (Swiss Webster mice [2]) is reported as no less than 50%.
In the case of `Cc1ccc(C2CC3CCC(C2c2cc(-c4ccc(Cl)cc4)no2)N3C)cc1` (stereo not shown) [compound 5], the “stimulation of locomotor activity” value (mice) is given as “fails to stimulate locomotor activity in mice”.
For `Cc1ccc(-c2cc(C3C(c4ccc(Cl)cc4)CC4CCC3N4C)on2)cc1` (stereo not shown) [compound 6], the “stimulation of locomotor activity” value (mice) is listed as “does stimulate locomotion”.
